14 compounds from PubChem BioAssay can be followed below.

Assay [1] is described as follows: inhibitors of TNFa-induced NFkB p65 translocation, primary screen, imaging, HUVEC, MLSMR starter and 10KST1 sets (AID 438;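 active means inhibition above 20% together with a positive visual image hit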;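 further: compound added about 3h40 before a 20 min TNFalpha stimulation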;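 on inhibition: signal is the nuclear over cytoplasmic p65 intensity ratio per well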). To be noted: HUVEC TNFa-induced p65 nuclear translocation; cell count: measured here: nuclei count (cytotoxicity indicator), at 2.08 µM; inhibition: at 2 µM, stronger effect = higher value, 0% TNFa-plus-vehicle, 100% no-TNFa wells.
Assay [2] in a line: reduction of polyQ htt aggregates in cells – imaging, exon1htt(103Q)mCFP cells, high-content imaging, primary screen (AID 483).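 Further: compound exposure lasted 3 days before fixation.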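 On nuclei count: percent of the per-plate median nuclei count of sample wells.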 To be noted: exon1htt(103Q)mCFP cell line, aggregate imaging, at 2 µM; inhibition of aggregation: stronger effect = higher value; nuclei count: measured here: cell count, toxicity.
A short description of assay [3]: endothelial E-selectin expression blockers – imaging, HUVEC, immunofluorescence, MLSMR starter and 10KST1 sets, primary screen (AID 487;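 active means visually confirmed hit in the image check and inhibition above 20%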;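 on inhibition: signal is fraction of cell area covered by stained E-selectin grains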;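 on nuclei count: 100% = median nuclei count of all wells on the same plate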). Conditions: HUVEC TNFalpha-induced E-selectin immunofluorescence imaging, at 2 µM; inhibition: stronger effect = higher value; nuclei count: measured here: cell number, toxicity.
Assay [4] concerns the target Voltage-gated potassium channel subunit beta-2 (Rattus norvegicus) (UniProt P62483). Kind of assay: inhibitors of rat Kvbeta2 reductase activity – biochemical, NADPH fluorescence, primary screen (AID 622;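 active means fluorescence slope higher than the sample average by over 3 SD, cut at about -0.22 in these data, passing the limit was not always enough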;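 further: slope of raw intensity against log time taken from 70 to 1610 s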). To be noted: recombinant KvBeta, 4-cyanobenzaldehyde reduction, at 10 µM, stronger effect = higher value.
Assay [5] shares this target. Kind of assay: enhancers of rat Kvbeta2 NADPH turnover – biochemical, NADPH fluorescence, primary screen (AID 623;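 active means NADPH fluorescence slope more negative than the mean of all samples by about 3 SD, 99.7% confidence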;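 further: fluorescence intensity change per second fitted from 20 to 320 s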). Conditions: Recombinant KvBeta, NADPH fluorescence decrease slope, 10 min; at 10 µM; stronger effect = lower value.
For assay [6], the target named is Muscarinic acetylcholine receptor M4 (Homo sapiens) (UniProt P08173). In words: M4-linked GIRK flux change, two-sided – cell-based, HEK293 M4/GIRK, thallium flux, BTC-AM, M4 allosteric agonist project, primary screen (AID 625;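 active means fluorescence slope after compound addition differing from the mean of all tested samples at 99.7% confidence, mostly higher but some lower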;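 further: thallium influx through GIRK channels coupled to M4 in HEK293 cells with BTC-AM dye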). Conditions: at 10 µM, actives lie on both sides. Summed up:
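Material: HEK293 cells with M4 receptor and GIRK channels; Times: cells overnight at 37 °C, BTC-AM loading 1 h, reads 2 min total; Technique: kinetic BTC-AM fluorescence sampled at 1 Hz, 10 s pre-addition baseline; Read-out basis: slope over 15–24 s of trace normalized to starting intensity; Controls: carbachol positive, DMSO negative.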

Assay [7] can be described thus: blockers of RIG-like receptor reporter activation – cell-based, Sendai virus stimulus, luciferase, 10K MLSCN set, TLR/RLR signaling modifier project, primary screen (AID 602276;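 active means inhibition at or above 50% at 10 µM; inactive means inhibition below 50%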;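 further: firefly luciferase from ISG56 promoter only with Renilla not read in this screen; 0% = Sendai virus plus DMSO and 100% = medium plus DMSO without virus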). To be noted: HEK293 RL24 IRF3 luciferase reporter, at 10 µM, stronger effect = higher value.
Assay [8] is described as follows: TLR3 IRF3 reporter activation blockers – cell-based, poly I:C stimulus, luciferase, 10K MLSCN set, primary screen (AID 602277;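 active means inhibition of the reporter signal at or above 50%; inactive means inhibition below 50%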). To be noted: HEK293-TLR3 RL24 IRF3 luciferase reporter, at 10 µM, stronger effect = higher value.

The source made the active and inactive calls.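 How the source made its calls, unless noted: active means visual image review flags a hit and inhibition of aggregation exceeds 20%; inconclusive means visual hit but inhibition at or below 20%; inactive means no hit on visual image review.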

Voltage-gated potassium channel subunit beta-2 (Rattus norvegicus), sequence (P62483 whole entry, looked up): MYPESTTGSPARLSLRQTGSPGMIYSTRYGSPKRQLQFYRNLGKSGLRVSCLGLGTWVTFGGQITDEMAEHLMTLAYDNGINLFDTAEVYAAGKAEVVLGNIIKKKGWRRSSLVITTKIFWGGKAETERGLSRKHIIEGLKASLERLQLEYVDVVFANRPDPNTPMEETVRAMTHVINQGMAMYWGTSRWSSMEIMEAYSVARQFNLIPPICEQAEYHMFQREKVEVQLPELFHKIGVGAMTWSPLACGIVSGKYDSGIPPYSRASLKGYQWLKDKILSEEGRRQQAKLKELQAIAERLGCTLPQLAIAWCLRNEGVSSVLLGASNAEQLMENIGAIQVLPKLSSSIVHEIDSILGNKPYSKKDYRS
Muscarinic acetylcholine receptor M4 (Homo sapiens), sequence (P08173 whole entry, looked up): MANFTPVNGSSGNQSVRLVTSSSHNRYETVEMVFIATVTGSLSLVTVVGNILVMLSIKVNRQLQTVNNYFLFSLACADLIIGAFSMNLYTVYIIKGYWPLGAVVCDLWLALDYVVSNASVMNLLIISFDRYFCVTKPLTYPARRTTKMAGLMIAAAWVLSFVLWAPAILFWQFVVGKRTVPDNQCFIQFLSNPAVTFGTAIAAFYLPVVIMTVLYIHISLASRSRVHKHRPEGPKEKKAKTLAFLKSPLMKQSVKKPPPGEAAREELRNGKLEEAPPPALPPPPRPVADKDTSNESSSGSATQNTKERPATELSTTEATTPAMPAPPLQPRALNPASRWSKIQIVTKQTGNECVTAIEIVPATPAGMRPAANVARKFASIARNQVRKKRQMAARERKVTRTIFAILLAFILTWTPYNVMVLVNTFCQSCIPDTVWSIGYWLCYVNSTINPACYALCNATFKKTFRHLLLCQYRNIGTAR

Regarding `Cc1c(NC(=O)c2cnn3c2NC(c2ccco2)CC3C(F)(F)F)c(=O)n(-c2ccccc2)n1C` (centres undefined), the cell count in assay [1] was determined as 436. Besides, the inhibition in assay [1] is -1% (inactive); in assay [3], -27.3% (inactive); in assay [7], 15.2% (inactive); in assay [8] it was 18.8% (inactive). Also, the inhibition of aggregation in assay [2] is 2.9% (inactive). Besides, the nuclei count in assay [2] amounted to 101%; in assay [3] it was 115%. The fluorescence slope is -0.557 (inactive) in assay [4] and 0.00692 (inactive) in assay [6]. The NADPH fluorescence slope in assay [5] was -2.6e-05 (inactive).
For `COc1ccc(-c2nnc(SCC#N)o2)cc1`, in assay [1], the cell count turned out to be 333. The inhibition in assay [1] is -8.7% (inactive); in assay [3], 24.6% (inactive); in assay [7] it was -8.24% (inactive); in assay [8], -31.5% (inactive). In assay [2], the inhibition of aggregation was 29.7% (active). The nuclei count came to 86% in assay [2] and 102% in assay [3]. The values for the fluorescence slope in assay [4] and in assay [6] were -0.511 (inactive) and 0.00472 (inactive), respectively. Moreover, the NADPH fluorescence slope in assay [5] was -2.6e-05 (inactive).
Consider `O=C(NCCc1ccccc1)c1cc(-c2ccco2)on1`, for which, in assay [1], the cell count was found to be 384. Also, the inhibition was -8.7% (inactive) in assay [1], -29.5% (inactive) in assay [3], -44.9% (inactive) in assay [7] and -169% (inactive) in assay [8]. The inhibition of aggregation in assay [2] was 7.8% (inactive). The nuclei count in assay [2] stood at 102%; in assay [3], 96.5%. The fluorescence slope in assay [4] was -0.473 (inactive); in assay [6], 0.00445 (inactive). Also, the NADPH fluorescence slope in assay [5] is -5.1e-05 (inactive).
On to `CN(C)C(=O)CSc1nnc([C@H](Cc2c[nH]c3ccccc23)NC(=O)OC(C)(C)C)o1`, for which the cell count in assay [1] was determined as 375. The inhibition is 2.2% (inactive) in assay [1], -35.8% (inactive) in assay [3], 18.2% (inactive) in assay [7] and 23.4% (inactive) in assay [8]. Moreover, the inhibition of aggregation in assay [2] was -9.3% (inactive). The nuclei count in assay [2] was 108%; in assay [3], 112%. Further, the fluorescence slope was -0.634 (inactive) in assay [4] and 0.00313 (inactive) in assay [6]. The NADPH fluorescence slope in assay [5] is -2.1e-05 (inactive).
As for `O=C(CCCCC(=O)NCc1cccs1)NCc1cccs1`, in assay [1], the cell count came out at 681. In addition, the inhibition in assay [1] is -12.6% (inactive); in assay [3], 0.6% (inactive); in assay [7], -6.61% (inactive); in assay [8] it was 0.312% (inactive). Besides, the inhibition of aggregation in assay [2] was -3.7% (inactive). In addition, the nuclei count in assay [2] stood at 110%; in assay [3], 88.9%. The figures for the fluorescence slope in assay [4] and in assay [6] were -0.571 (inactive) and 0.00493 (inactive), respectively. For the same compound, in assay [5], the NADPH fluorescence slope is 3.2e-05 (inactive).
Turning to `C=C(C)Cn1c(CCNC(=O)CC)nc2ccccc21`, the cell count in assay [1] came to 494. Further, the inhibition was -28.5% (inactive) in assay [1], -107% (inactive) in assay [3], 9.76% (inactive) in assay [7] and 14.1% (inactive) in assay [8]. Besides, in assay [2], the inhibition of aggregation was 1.3% (inactive). Besides, the nuclei count in assay [2] was 101%; in assay [3] it was 112%. Also, the results for the fluorescence slope in assay [4] and in assay [6] were -0.433 (inactive) and 0.00575 (inactive), respectively. Further, in assay [5], the NADPH fluorescence slope is -6.1e-05 (inactive).
As for `c1ccc(-c2nnc(CN3CCC4(CC3)OCCO4)o2)cc1`, in assay [1], the cell count turned out to be 407. Further, the inhibition in assay [1] is -6.8% (inactive); in assay [3], -27% (inactive); in assay [7], 8.62% (inactive); in assay [8], 10.2% (inactive). The inhibition of aggregation in assay [2] is 15.2% (inactive). Besides, the nuclei count in assay [2] worked out at 70.5%; in assay [3] it was 118%. Further, the results for the fluorescence slope in assay [4] and in assay [6] were -0.596 (inactive) and 0.0059 (inactive), respectively. The NADPH fluorescence slope in assay [5] was 1.6e-05 (inactive).
For `CCCOc1ccc(C2C(C(=O)c3ccc(C)o3)=C(O)C(=O)N2Cc2cccnc2)cc1` (centres undefined), the cell count in assay [1] turned out to be 755. Besides, the inhibition in assay [1] is -2.8% (inactive); in assay [3], 35.3% (inactive); in assay [7], 9.82% (inactive); in assay [8] it was 3.74% (inactive). Moreover, the inhibition of aggregation in assay [2] was -9.2% (inactive). The nuclei count in assay [2] came to 105%; in assay [3], 107%. Moreover, the results for the fluorescence slope in assay [4] and in assay [6] were -0.495 (inactive) and 0.00434 (inactive), respectively. For the same compound, the NADPH fluorescence slope in assay [5] was 9.3e-06 (inactive).
Take `O=C(Nc1nc(-c2ccc(S(=O)(=O)N3CCCCCC3)cc2)cs1)c1cccs1`: the cell count in assay [1] stood at 368. In addition, the inhibition was 15% (inactive) in assay [1], -30.6% (inactive) in assay [3], 10.4% (inactive) in assay [7] and 3.6% (inactive) in assay [8]. Further, the inhibition of aggregation in assay [2] was -6.4% (inactive). Also, the values for the nuclei count in assay [2] and in assay [3] were 115% and 122%, respectively. The fluorescence slope in assay [4] is -0.53 (inactive); in assay [6], 0.0134 (active). Moreover, the NADPH fluorescence slope in assay [5] is -2.4e-05 (inactive).
On to `CC(=O)c1c(C)[nH]c(C(=O)Nc2ccc3c(c2)OCCO3)c1C`, for which, in assay [1], the cell count is 402. Besides, the inhibition in assay [1] is -3.5% (inactive); in assay [3] it was -18.4% (inactive); in assay [7] it was -15.9% (inactive); in assay [8] it was -58% (inactive). Further, the inhibition of aggregation in assay [2] was -4.8% (inactive). The nuclei count in assay [2] came to 115%; in assay [3], 114%. The fluorescence slope in assay [4] was -0.596 (inactive); in assay [6], 0.00406 (inactive). Also, the NADPH fluorescence slope in assay [5] is 6.7e-06 (inactive).
Consider `O=C(c1cc(-c2ccco2)nn1-c1cccc(Cl)c1)N1CCCCC1`, for which the cell count in assay [1] worked out at 502. Further, the inhibition in assay [1] was -4.7% (inactive); in assay [3], 1.9% (inactive); in assay [7], 22.9% (inactive); in assay [8] it was 36.1% (inactive). Also, the inhibition of aggregation in assay [2] was -5.1% (inactive). Further, the nuclei count in assay [2] turned out to be 91%; in assay [3], 100%. In addition, the values for the fluorescence slope in assay [4] and in assay [6] were -0.588 (inactive) and 0.0049 (inactive), respectively. Also, the NADPH fluorescence slope in assay [5] was -1.4e-05 (inactive).
In the case of `Cc1sc2ncnc(OCC(=O)N3CCN(S(=O)(=O)c4ccccc4)CC3)c2c1C`, the cell count in assay [1] came out at 247. The inhibition in assay [1] was -7.7% (inactive); in assay [3], 16.8% (inactive); in assay [7], 16.8% (inactive); in assay [8] it was 15.1% (inactive). Moreover, in assay [2], the inhibition of aggregation was 11.8% (inactive). For the same compound, the nuclei count turned out to be 90.7% in assay [2] and 91.8% in assay [3]. Moreover, the fluorescence slope in assay [4] is -0.498 (inactive); in assay [6], 0.00565 (inactive). The NADPH fluorescence slope in assay [5] was 3.8e-05 (inactive).
Consider `Cc1ccc(NC(=O)CNc2cccc(C)c2C)c(C)c1`, for which, in assay [1], the cell count worked out at 505. Moreover, the inhibition in assay [1] is 2.5% (inactive); in assay [3] it was -54.3% (inactive); in assay [7] it was 5.56% (inactive); in assay [8] it was -4.35% (inactive). The inhibition of aggregation in assay [2] is -48.7% (inactive). Further, the nuclei count in assay [2] was 12.5%; in assay [3], 107%. The figures for the fluorescence slope in assay [4] and in assay [6] were -0.517 (inactive) and 0.00498 (inactive), respectively. Further, in assay [5], the NADPH fluorescence slope was -7.1e-05 (inactive).
For `COCCCNC(=O)C1CCCN(C(=O)Nc2ccc(OC)cc2)C1` (centres undefined), the cell count in assay [1] turned out to be 675. Further, the inhibition in assay [1] is -14.8% (inactive); in assay [3], 52.7% (inactive); in assay [7], 16.2% (inactive); in assay [8], 4.9% (inactive). The inhibition of aggregation in assay [2] was -11.8% (inactive). Further, the nuclei count amounted to 107% in assay [2] and 49.2% in assay [3]. Moreover, the fluorescence slope is -0.315 (inactive) in assay [4] and 0.007 (inactive) in assay [6]. For the same compound, the NADPH fluorescence slope in assay [5] is -5.2e-05 (inactive).

By inhibition is commonly meant the drop in the measured response relative to a control, in per cent.
